From ChEMBL document CHEMBL1240350, “In vitro activity of CEM-101 against Streptococcus pneumoniae and Streptococcus pyogenes with defined macrolide resistance mechanisms” (Antimicrob Agents Chemother, 2010)
≈ marks a conversion by molar mass, not a printed value.

How the values were obtained:
Streptococcus pneumoniae [1] = assay: Antibacterial activity against macrolide-susceptible Streptococcus pneumoniae 7127 harboring S20N mutation in L4 ribosomal protein and A105V mutation in L22 ribosomal protein after 15 passages and 10 compound-free subculturing by retest method; format: functional
Streptococcus pneumoniae [2] = assay: Antibacterial activity against macrolide-susceptible Streptococcus pneumoniae 1077 after 29 passages and 10 compound-free subculturing by retest method; format: functional
Streptococcus pyogenes [3] = assay: Antibacterial activity against macrolide-susceptible Streptococcus pyogenes 2132 after 28 passages and 10 compound-free subculturing by retest method
Streptococcus pneumoniae [4] = assay: Antibacterial activity against Streptococcus pneumoniae harboring erm(B) gene after overnight incubation by agar dilution method; format: functional
How it was run: (§1)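 Clinical isolates collected 1998–2008, with macrolide-resistance genes confirmed by PCR. MICs by agar dilution on Mueller-Hinton agar with 5% sheep blood. Inoculum 10^4 CFU/spot, incubated overnight at 35°C in ambient air. S. pneumoniae ATCC 49619 was the quality-control strain in every run.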

Streptococcus pneumoniae [5] = assay: Antibacterial activity against macrolide-resistant Streptococcus pneumoniae harboring mutation in L4 ribosomal protein after overnight incubation by agar dilution method; format: functional
How it was run: (§2)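 Agar dilution MICs on Mueller-Hinton agar with 5% sheep blood. Inoculum 10^4 CFU/spot, incubated overnight at 35°C in ambient air. Clinical S. pneumoniae or group A streptococcal isolates; resistance genotypes (erm(B), erm(A), mef(A)/mef(E)) were assigned by PCR. S. pneumoniae ATCC 49619 served as QC strain in each run. Range, MIC50 and MIC90 reported per phenotype group.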

Streptococcus pneumoniae [6] = assay: Antibacterial activity against macrolide-resistant Streptococcus pneumoniae 1635 harboring erm(A) gene after 49 passages and 10 compound-free subculturing by retest method; format: functional
How it was run: (§3)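 Multistep selection by daily serial passage in subinhibitory drug concentrations. Medium was cation-adjusted Mueller-Hinton broth plus 5% lysed horse blood. Each day the next inoculum came from the tube 1–2 dilutions below the MIC whose turbidity matched the growth control, for up to 50 days. Clone MICs by CLSI macrodilution; identity to the parent confirmed by SmaI PFGE.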

Streptococcus pneumoniae [7] = assay: Antibacterial activity against macrolide-susceptible Streptococcus pneumoniae 1077 after 49 passages and 10 compound-free subculturing by retest method; format: functional
Streptococcus pneumoniae [8] = assay: Antibacterial activity against macrolide-resistant Streptococcus pneumoniae 2686 harboring mutation in L4 ribosomal protein after 22 passages and 10 compound-free subculturing by retest method; format: functional
Streptococcus pyogenes [9] = assay: Antibacterial activity against macrolide-resistant Streptococcus pyogenes 237 harboring mutation in L4 ribosomal protein after 43 passages and 10 compound-free subculturing by retest method
Streptococcus pyogenes [10] = assay: Antibacterial activity against macrolide-resistant Streptococcus pyogenes 237 harboring mutation in L4 ribosomal protein after 20 passages and 10 compound-free subculturing by retest method
Streptococcus pyogenes [11] = assay: Antibacterial activity against macrolide-resistant Streptococcus pyogenes 2094 harboring erm(A) gene after 5 passages and 10 compound-free subculturing by retest method
Streptococcus pneumoniae [12] = assay: Antibacterial activity against Streptococcus pneumoniae harboring mutation in 23S rRNA after overnight incubation by agar dilution method; format: functional; how it was run: as §1
Streptococcus pyogenes [13] = assay: Antibacterial activity against macrolide-resistant Streptococcus pyogenes 2368 harboring erm(B) gene after overnight incubation by agar dilution method
Streptococcus pyogenes [14] = assay: Antibacterial activity against macrolide-resistant Streptococcus pyogenes 2011 harboring mef(A) gene after 50 passages following overnight incubation by agar dilution method
Streptococcus pneumoniae [15] = assay: Antibacterial activity against macrolide-resistant Streptococcus pneumoniae 1076 harboring erm(B) and mef(A) gene after 14 passages and 10 compound-free subculturing by retest method; format: functional; how it was run: as §3
Streptococcus pneumoniae [16] = assay: Antibacterial activity against macrolide-resistant Streptococcus pneumoniae 2686 harboring mutation in L4 ribosomal protein after 25 passages and 10 compound-free subculturing by retest method; format: functional
Streptococcus pneumoniae [17] = assay: Antibacterial activity against penicillin-susceptible Streptococcus pneumoniae after overnight incubation by agar dilution method; format: functional
How it was run: (§4)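 Agar dilution on Mueller-Hinton agar supplemented with 5% sheep blood. Inoculum 10^4 CFU/spot, incubated overnight at 35°C in ambient air. Test strains were clinical pneumococcal isolates. S. pneumoniae ATCC 49619 was included as the quality control strain in each run. MIC range, MIC50 and MIC90 were reported for each susceptibility category.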

Streptococcus pneumoniae [18] = assay: Antibacterial activity against macrolide-resistant Streptococcus pneumoniae 1635 harboring erm(A) gene after overnight incubation by agar dilution method; format: functional
Streptococcus pyogenes [19] = assay: Antibacterial activity against macrolide-susceptible Streptococcus pyogenes 2132 after 50 passages following overnight incubation by agar dilution method
Streptococcus pyogenes [20] = assay: Antibacterial activity against macrolide-susceptible Streptococcus pyogenes 2132 after overnight incubation by agar dilution method
Streptococcus pneumoniae [21] = assay: Antibacterial activity against macrolide-resistant Streptococcus pneumoniae 1076 harboring erm(B) and mef(A) gene after overnight incubation by agar dilution method; format: functional
Streptococcus pyogenes [22] = assay: Antibacterial activity against macrolide-resistant Streptococcus pyogenes 2094 harboring erm(A) gene after overnight incubation by agar dilution method
Streptococcus pneumoniae [23] = assay: Antibacterial activity against macrolide-susceptible Streptococcus pneumoniae 7127 harboring S20N mutation in L4 ribosomal protein and A105V mutation in L22 ribosomal protein after 38 passages and 10 compound-free subculturing by retest method; format: functional
Streptococcus pneumoniae [24] = assay: Antibacterial activity against macrolide-susceptible Streptococcus pneumoniae 7127 harboring S20N mutation in L4 ribosomal protein and A105V mutation in L22 ribosomal protein after 16 passages and 10 compound-free subculturing by retest method; format: functional
Streptococcus pneumoniae [25] = assay: Antibacterial activity against macrolide-resistant Streptococcus pneumoniae 3665 harboring mef(A) gene after overnight incubation by agar dilution method; format: functional
Streptococcus pneumoniae [26] = assay: Antibacterial activity against macrolide-susceptible Streptococcus pneumoniae 1077 after 15 passages and 10 compound-free subculturing by retest method; format: functional
Streptococcus pneumoniae [27] = assay: Antibacterial activity against macrolide-resistant Streptococcus pneumoniae 24 harboring erm(B) gene after overnight incubation by agar dilution method; format: functional
Streptococcus pneumoniae [28] = assay: Antibacterial activity against macrolide-susceptible Streptococcus pneumoniae 1077 after overnight incubation by agar dilution method; format: functional
Streptococcus pneumoniae [29] = assay: Antibacterial activity against quinolone-susceptible Streptococcus pneumoniae after overnight incubation by agar dilution method; format: functional; how it was run: as §4
Streptococcus pneumoniae [30] = assay: Antibacterial activity against Streptococcus pneumoniae harboring erm(B) and mef(A) gene after overnight incubation by agar dilution method; format: functional; how it was run: as §1
Streptococcus pyogenes [31] = assay: Antibacterial activity against Streptococcus pyogenes harboring erm(A) gene after overnight incubation by agar dilution method; format: functional; how it was run: as §1
Streptococcus pneumoniae [32] = assay: Antibacterial activity against macrolide-resistant Streptococcus pneumoniae 3665 harboring mef(A) gene after 26 passages and 10 compound-free subculturing by retest method; format: functional
Streptococcus pyogenes [33] = assay: Antibacterial activity against macrolide-resistant Streptococcus pyogenes harboring mef(A) gene after overnight incubation by agar dilution method; format: functional; how it was run: as §2
Streptococcus pneumoniae [34] = assay: Antibacterial activity against macrolide-resistant Streptococcus pneumoniae 1076 harboring erm(B) and mef(A) gene after 18 passages and 10 compound-free subculturing by retest method; format: functional; how it was run: as §3

Structure (SMILES)	MIC (Streptococcus pneumoniae [1])	MIC (Streptococcus pneumoniae [2])	MIC (Streptococcus pyogenes [3])	MIC50 (Streptococcus pneumoniae [4])	MIC50 (Streptococcus pneumoniae [5])	MIC90 (Streptococcus pneumoniae [5])	MIC (Streptococcus pneumoniae [6])	MIC (Streptococcus pneumoniae [7])	MIC (Streptococcus pneumoniae [8])	MIC (Streptococcus pyogenes [9])	MIC (Streptococcus pyogenes [10])	MIC (Streptococcus pyogenes [11])	MIC (Streptococcus pneumoniae [12])	MIC (Streptococcus pyogenes [13])	MIC (Streptococcus pyogenes [14])	MIC (Streptococcus pneumoniae [15])	MIC (Streptococcus pneumoniae [16])	MIC50 (Streptococcus pneumoniae [17])	MIC90 (Streptococcus pneumoniae [17])	MIC (Streptococcus pneumoniae [18])	also measured
CC[C@H]1OC(=O)[C@H](C)[C@@H](O[C@H]2C[C@@](C)(OC)[C@@H](O)[C@H](C)O2)[C@H](C)[C@@H](O[C@@H]2O[C@H](C)C[C@H](N(C)C)[C@H]2O)[C@](C)(OC)C[C@@H](C)C(=O)[C@H](C)[C@@H](O)[C@]1(C)O [CLARITHROMYCIN]	16 µg/mL (≈ 21.4 µM)	> 64 µg/mL	0.25 µg/mL (≈ 0.334 µM)	> 64 µg/mL	16 µg/mL (≈ 21.4 µM)	32 µg/mL (≈ 42.8 µM)	> 64 µg/mL	> 64 µg/mL	32 µg/mL (≈ 42.8 µM)	0.5 µg/mL (≈ 0.668 µM)	1 µg/mL (≈ 1.34 µM)	1 µg/mL (≈ 1.34 µM)	8 µg/mL (≈ 10.7 µM)	> 64 µg/mL	8 µg/mL (≈ 10.7 µM)	> 64 µg/mL	16 µg/mL (≈ 21.4 µM)	1 µg/mL (≈ 1.34 µM)	> 64 µg/mL	0.5 µg/mL (≈ 0.668 µM)	MIC (Streptococcus pyogenes [19]): 0.016 µg/mL (≈ 0.0214 µM); MIC (Streptococcus pyogenes [20]): 0.03 µg/mL (≈ 0.0401 µM); MIC (Streptococcus pneumoniae [21]): > 64 µg/mL; MIC (Streptococcus pyogenes [22]): 0.5 µg/mL (≈ 0.668 µM); MIC (Streptococcus pneumoniae [23]): 0.06 µg/mL (≈ 0.0802 µM); MIC (Streptococcus pneumoniae [24]): 0.125 µg/mL (≈ 0.167 µM); MIC (Streptococcus pneumoniae [25]): 2 µg/mL (≈ 2.67 µM); MIC (Streptococcus pneumoniae [26]): > 64 µg/mL; MIC (Streptococcus pneumoniae [27]): > 64 µg/mL; MIC (Streptococcus pneumoniae [28]): 0.016 µg/mL (≈ 0.0214 µM); MIC50 (Streptococcus pneumoniae [29]): 16 µg/mL (≈ 21.4 µM); MIC90 (Streptococcus pneumoniae [29]): > 64 µg/mL; MIC50 (Streptococcus pneumoniae [30]): > 64 µg/mL; MIC50 (Streptococcus pyogenes [31]): 2 µg/mL (≈ 2.67 µM); MIC90 (Streptococcus pyogenes [31]): > 64 µg/mL; MIC (Streptococcus pneumoniae [32]): 8 µg/mL (≈ 10.7 µM); MIC50 (Streptococcus pyogenes [33]): 4 µg/mL (≈ 5.35 µM); MIC90 (Streptococcus pyogenes [33]): 8 µg/mL (≈ 10.7 µM); MIC (Streptococcus pneumoniae [34]): > 64 µg/mL
CCC[C@@H]1C[C@@H](C(=O)N[C@@H]([C@H]2O[C@H](SC)[C@H](O)[C@@H](O)[C@H]2O)[C@H](C)Cl)N(C)C1 [CLINDAMYCIN]	1 µg/mL (≈ 2.35 µM)	4 µg/mL (≈ 9.41 µM)	0.03 µg/mL (≈ 0.0706 µM)	> 64 µg/mL	0.06 µg/mL (≈ 0.141 µM)	0.125 µg/mL (≈ 0.294 µM)	0.25 µg/mL (≈ 0.588 µM)	8 µg/mL (≈ 18.8 µM)	0.03 µg/mL (≈ 0.0706 µM)	1 µg/mL (≈ 2.35 µM)	0.03 µg/mL (≈ 0.0706 µM)	0.06 µg/mL (≈ 0.141 µM)	0.03 µg/mL (≈ 0.0706 µM)	> 64 µg/mL	0.06 µg/mL (≈ 0.141 µM)	> 64 µg/mL	0.03 µg/mL (≈ 0.0706 µM)	0.06 µg/mL (≈ 0.141 µM)	> 64 µg/mL	0.06 µg/mL (≈ 0.141 µM)	MIC (Streptococcus pyogenes [19]): 0.06 µg/mL (≈ 0.141 µM); MIC (Streptococcus pyogenes [20]): 0.06 µg/mL (≈ 0.141 µM); MIC (Streptococcus pneumoniae [21]): 64 µg/mL (≈ 151 µM); MIC (Streptococcus pyogenes [22]): 0.06 µg/mL (≈ 0.141 µM); MIC (Streptococcus pneumoniae [23]): 0.03 µg/mL (≈ 0.0706 µM); MIC (Streptococcus pneumoniae [24]): 0.03 µg/mL (≈ 0.0706 µM); MIC (Streptococcus pneumoniae [25]): 0.016 µg/mL (≈ 0.0376 µM); MIC (Streptococcus pneumoniae [26]): 8 µg/mL (≈ 18.8 µM); MIC (Streptococcus pneumoniae [27]): > 64 µg/mL; MIC (Streptococcus pneumoniae [28]): 0.016 µg/mL (≈ 0.0376 µM); MIC50 (Streptococcus pneumoniae [29]): 0.06 µg/mL (≈ 0.141 µM); MIC90 (Streptococcus pneumoniae [29]): > 64 µg/mL; MIC50 (Streptococcus pneumoniae [30]): 0.06 µg/mL (≈ 0.141 µM); MIC50 (Streptococcus pyogenes [31]): 0.125 µg/mL (≈ 0.294 µM); MIC90 (Streptococcus pyogenes [31]): 0.25 µg/mL (≈ 0.588 µM); MIC (Streptococcus pneumoniae [32]): 0.03 µg/mL (≈ 0.0706 µM); MIC50 (Streptococcus pyogenes [33]): 0.06 µg/mL (≈ 0.141 µM); MIC90 (Streptococcus pyogenes [33]): 0.125 µg/mL (≈ 0.294 µM); MIC (Streptococcus pneumoniae [34]): > 64 µg/mL
